In ChEMBL document CHEMBL4219021, “Discovery of a Small-Molecule Degrader of Bromodomain and Extra-Terminal (BET) Proteins with Picomolar Cellular Potencies and Capable of Achieving Tumor Regression” (J Med Chem, 2018):
Activity calls are given as the source filed them. The rule behind the calls is not given here.

Columns and labels:
[1] = biological target: T1, Protein cereblon/Bromodomain-containing protein 3/Cullin-4A (Homo sapiens) (UniProt Q15059+Q96SW2+Q13619); assay: Induction of cereblon/cullin 4A-mediated BRD3 degradation in human RS4:11 cells at 1 nM after 3 hrs in presence of NAE inhibitor MLN4924 by Western blot method; assay type: cell-based
[2] = biological target: T2, Protein cereblon/Bromodomain-containing protein 4/Cullin-4A (Homo sapiens) (UniProt O60885+Q96SW2+Q13619); assay: Induction of cereblon/cullin 4A-mediated BRD4 degradation in human RS4:11 cells at 1 nM after 3 hrs in presence of proteosome inhibitor MG-132 by Western blot method; assay type: cell-based
[3] = biological target: T1, Protein cereblon/Bromodomain-containing protein 3/Cullin-4A (Homo sapiens); assay: Induction of cereblon/cullin 4A-mediated BRD3 degradation in human RS4:11 cells at 1 nM after 3 hrs in presence of proteosome inhibitor MG-132 by Western blot method; assay type: cell-based
[4] = biological target: T3, Protein cereblon/Bromodomain-containing protein 2/Cullin-4A (Homo sapiens) (UniProt P25440+Q96SW2+Q13619); assay: Induction of cereblon/cullin 4A-mediated BRD2 degradation in human RS4:11 cells at 1 nM after 3 hrs in presence of cereblon inhibitor lenalidomide by Western blot method; assay type: cell-based
[5] = species: Homo sapiens; assay: Induction of cereblon/cullin 4A-mediated BET degradation in human RS4:11 cells assessed as downregulation of c-myc protein level at 0.1 nM after 24 hrs by Western blot method; assay type: cell-based
In short: (§1)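 RS4;11 cells (2 × 10⁶/well) treated for 24 h at the indicated concentrations. Lysed in RIPA with protease inhibitors and immunoblotted for BRD2, BRD3, BRD4, c-Myc and PARP, with GAPDH as loading control.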

[6] = biological target: T1, Protein cereblon/Bromodomain-containing protein 3/Cullin-4A (Homo sapiens); assay: Induction of cereblon/cullin 4A-mediated BRD3 degradation in human RS4:11 cells at 1 nM after 3 hrs in presence of cereblon inhibitor lenalidomide by Western blot method; assay type: cell-based
[7] = biological target: T2, Protein cereblon/Bromodomain-containing protein 4/Cullin-4A (Homo sapiens); assay: Induction of cereblon/cullin 4A-mediated BRD4 degradation in human RS4:11 cells at 1 nM after 3 hrs in presence of NAE inhibitor MLN4924 by Western blot method; assay type: cell-based
[8] = biological target: T2, Protein cereblon/Bromodomain-containing protein 4/Cullin-4A (Homo sapiens); assay: Induction of cereblon/cullin 4A-mediated BRD4 degradation in human RS4:11 cells at 1 nM after 3 hrs in presence of BET inhibitor 4-((3-Cyclopropyl-1-ethyl-1H-pyrazol-5-yl)amino)-7-(3,5-dimethylisoxazol-4-yl)-6-methoxy-N-methyl-9H-pyrimido[4,5-b]-indole-2-carboxamide by Western blot method; assay type: cell-based
[9] = biological target: T2, Protein cereblon/Bromodomain-containing protein 4/Cullin-4A (Homo sapiens); assay: Induction of cereblon/cullin 4A-mediated BRD4 degradation in human RS4:11 cells at 0.03 nM after 24 hrs by Western blot method; assay type: cell-based
In short: (§2)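 Western blot of RS4;11 cells (2 × 10⁶ cells/well) in RPMI 1640 with 10% FBS, 37 °C, 5% CO₂, used within three months of thawing. Compound exposure was 3 h or 24 h at the indicated concentrations. Cells were lysed in RIPA with protease inhibitors, and BRD2, BRD3 and BRD4 were detected with specific antibodies, with GAPDH as loading control.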

[10] = biological target: T3, Protein cereblon/Bromodomain-containing protein 2/Cullin-4A (Homo sapiens); assay: Induction of cereblon/cullin 4A-mediated BRD2 degradation in human RS4:11 cells at 1 nM after 3 hrs in presence of BET inhibitor 4-((3-Cyclopropyl-1-ethyl-1H-pyrazol-5-yl)amino)-7-(3,5-dimethylisoxazol-4-yl)-6-methoxy-N-methyl-9H-pyrimido[4,5-b]-indole-2-carboxamide by Western blot method; assay type: cell-based
[11] = biological target: T3, Protein cereblon/Bromodomain-containing protein 2/Cullin-4A (Homo sapiens); assay: Induction of cereblon/cullin 4A-mediated BRD2 degradation in human RS4:11 cells at 0.1 nM after 24 hrs by Western blot method; assay type: cell-based; in short: as §1
[12] = biological target: T2, Protein cereblon/Bromodomain-containing protein 4/Cullin-4A (Homo sapiens); assay: Induction of cereblon/cullin 4A-mediated BRD4 degradation in human RS4:11 cells after 3 hrs by Western blot method; assay type: cell-based; in short: as §2
[13] = biological target: T3, Protein cereblon/Bromodomain-containing protein 2/Cullin-4A (Homo sapiens); assay: Induction of cereblon/cullin 4A-mediated BRD2 degradation in human RS4:11 cells after 3 hrs by Western blot method; assay type: cell-based
In short: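 RS4;11 cells (2 × 10⁶/well) treated for 3 h at the indicated concentrations. Lysed in RIPA with protease inhibitors and immunoblotted for BRD2, BRD3 and BRD4 with specific antibodies.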

[14] = tested on: RS4-11; assay: Induction of cell cycle arrest in human RS4:11 cells after 24 hrs by propidium iodide staining based flow cytometry; assay type: functional
In short: (§3)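 RS4;11 or MOLM-13 cells treated with compound for 24 h, then analyzed by flow cytometry. Cell cycle read by propidium iodide staining and apoptosis by annexin V/propidium iodide staining.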

[15] = tested on: MOLM-13; assay: Induction of cell cycle arrest in human MOLM13 cells after 24 hrs by propidium iodide staining based flow cytometry; assay type: functional; in short: as §3
[16] = tested on: RS4-11; assay: Induction of apoptosis in human RS4:11 cells at 3 to 10 nM after 24 hrs by Annexin-V/propidium iodide staining based flow cytometry; assay type: functional, cell-based; in short: as §3
[17] = tested on: MOLM-13; assay: Induction of apoptosis in human MOLM13 cells at 3 to 10 nM after 24 hrs by Annexin-V/propidium iodide staining based flow cytometry; assay type: functional, cell-based; in short: as §3
[18] = tested on: Mus musculus; assay: In vivo induction of cereblon/cullin 4A-mediated BRD3 degradation in tumor of SCID mouse xenografted with human RS4:11 cells at 5 mg/kg, iv administered as single dose measured after 24 hrs by Western blot method; assay type: functional, organism-based
In short: (§4)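 SCID mice bearing subcutaneous RS4;11 tumors received a single 5 mg/kg iv dose. Sacrificed at 1, 3, 6 and 24 h, with vehicle controls at 6 h, two mice per time point. Tumors ground in liquid nitrogen and lysed in CHAPS buffer, then immunoblotted for BRD2/3/4, c-Myc, PARP/cleaved PARP and caspase-3/cleaved caspase-3. Actin served as loading control.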

[19] = tested on: Mus musculus; assay: In vivo induction of cereblon/cullin 4A-mediated BRD4 degradation in tumor of SCID mouse xenografted with human RS4:11 cells at 5 mg/kg, iv administered as single dose measured after 24 hrs by Western blot method; assay type: functional, organism-based; in short: as §4
[20] = tested on: Mus musculus; assay: In vivo induction of cereblon/cullin 4A-mediated BET degradation in tumor of SCID mouse xenografted with human RS4:11 cells assessed as downregulation of c-Myc level at 5 mg/kg, iv administered as single dose measured up to 6 hrs by Western blot method; assay type: functional, organism-based; in short: as §4
[21] = tested on: Mus musculus; assay: Increase in PARP cleavage in tumor of SCID mouse xenografted with human RS4:11 cells at 5 mg/kg administered as single dose measured up to 6 hrs by Western blot method; assay type: functional, organism-based; in short: as §4
[22] = tested on: Mus musculus; assay: Increase in caspase-3 cleavage in tumor of SCID mouse xenografted with human RS4:11 cells at 5 mg/kg administered as single dose measured up to 6 hrs by Western blot method; assay type: functional, organism-based; in short: as §4
[23] = Drug metabolism in mouse liver microsomes assessed as metabolite m1 formation at 10 uM after 20 to 40 mins in presence of beta-NADPH […]; assay type: ADME, microsome
[24] = Drug metabolism in mouse liver microsomes assessed as metabolite m3 formation at 10 uM after 20 to 40 mins in presence of beta-NADPH […]; assay type: ADME, microsome
[25] = Drug metabolism in mouse liver microsomes assessed as N-butyl-4-(3-cyclopropyl-1-ethyl-1H-pyrazol-5-ylamino)-7-(3,5-dimethylisoxazol-4-yl)-6-methoxy-9H-pyrimido[4,5-b]indole-2-carboxamide formation at 10 uM after 20 to 40 mins in presence of beta-NADPH […]; assay type: ADME, microsome
[26] = Drug metabolism in mouse liver microsomes assessed as 4-(3-cyclopropyl-1H-pyrazol-5-ylamino)-7-(3,5-dimethylisoxazol-4-yl)-N-(5-(2-(2,6-dioxopiperidin-3-yl)-1-oxoisoindolin-4-yl)pentyl)-6-methoxy-9H-pyrimido[4,5-b]indole-2-carboxamide formation at 10 uM after 20 to 40 mins in presence of beta-NADPH […]; assay type: ADME, microsome

T3 sequence (P25440 whole entry, looked up): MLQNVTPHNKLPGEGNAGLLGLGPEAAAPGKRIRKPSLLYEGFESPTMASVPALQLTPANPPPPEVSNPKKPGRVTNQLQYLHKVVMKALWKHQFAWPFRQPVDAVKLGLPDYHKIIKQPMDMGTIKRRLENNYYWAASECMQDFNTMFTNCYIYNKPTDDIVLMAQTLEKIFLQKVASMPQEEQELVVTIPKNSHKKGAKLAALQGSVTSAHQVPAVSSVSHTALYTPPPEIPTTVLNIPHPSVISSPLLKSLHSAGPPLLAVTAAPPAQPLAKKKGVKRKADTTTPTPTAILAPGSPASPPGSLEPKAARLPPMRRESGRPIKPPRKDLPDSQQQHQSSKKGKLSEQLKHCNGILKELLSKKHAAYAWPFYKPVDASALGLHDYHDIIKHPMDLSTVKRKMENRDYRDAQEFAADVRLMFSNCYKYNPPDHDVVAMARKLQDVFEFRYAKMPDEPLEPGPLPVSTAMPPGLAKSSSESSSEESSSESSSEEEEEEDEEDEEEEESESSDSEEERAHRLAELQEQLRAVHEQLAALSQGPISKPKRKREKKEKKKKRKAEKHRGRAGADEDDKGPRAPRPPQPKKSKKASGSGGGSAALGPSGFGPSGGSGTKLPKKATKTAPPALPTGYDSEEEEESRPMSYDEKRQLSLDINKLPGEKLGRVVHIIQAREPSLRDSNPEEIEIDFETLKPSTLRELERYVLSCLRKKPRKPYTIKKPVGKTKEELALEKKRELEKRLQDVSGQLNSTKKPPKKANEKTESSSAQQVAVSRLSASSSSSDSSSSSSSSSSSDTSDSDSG
T3 sequence (Q13619 whole entry, looked up): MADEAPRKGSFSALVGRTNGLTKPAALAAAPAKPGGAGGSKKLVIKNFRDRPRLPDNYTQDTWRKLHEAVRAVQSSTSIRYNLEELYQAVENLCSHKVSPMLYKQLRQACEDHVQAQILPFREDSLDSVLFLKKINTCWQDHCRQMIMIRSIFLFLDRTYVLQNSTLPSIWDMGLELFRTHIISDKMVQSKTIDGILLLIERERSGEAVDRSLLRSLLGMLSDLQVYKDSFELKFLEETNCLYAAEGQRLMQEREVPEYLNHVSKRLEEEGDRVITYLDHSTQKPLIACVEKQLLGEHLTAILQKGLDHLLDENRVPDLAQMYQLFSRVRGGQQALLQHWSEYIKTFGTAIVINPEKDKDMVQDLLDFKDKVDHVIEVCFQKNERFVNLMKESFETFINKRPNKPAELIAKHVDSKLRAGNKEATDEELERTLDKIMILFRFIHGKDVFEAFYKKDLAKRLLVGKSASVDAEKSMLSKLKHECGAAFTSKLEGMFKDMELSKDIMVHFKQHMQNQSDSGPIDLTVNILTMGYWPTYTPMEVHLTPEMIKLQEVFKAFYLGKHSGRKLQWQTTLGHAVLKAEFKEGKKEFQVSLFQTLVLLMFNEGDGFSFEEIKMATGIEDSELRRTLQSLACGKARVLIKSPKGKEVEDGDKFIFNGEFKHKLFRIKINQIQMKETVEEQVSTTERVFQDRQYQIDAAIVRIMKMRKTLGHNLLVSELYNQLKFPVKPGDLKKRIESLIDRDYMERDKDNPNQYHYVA
T3 sequence (Q96SW2 whole entry, looked up): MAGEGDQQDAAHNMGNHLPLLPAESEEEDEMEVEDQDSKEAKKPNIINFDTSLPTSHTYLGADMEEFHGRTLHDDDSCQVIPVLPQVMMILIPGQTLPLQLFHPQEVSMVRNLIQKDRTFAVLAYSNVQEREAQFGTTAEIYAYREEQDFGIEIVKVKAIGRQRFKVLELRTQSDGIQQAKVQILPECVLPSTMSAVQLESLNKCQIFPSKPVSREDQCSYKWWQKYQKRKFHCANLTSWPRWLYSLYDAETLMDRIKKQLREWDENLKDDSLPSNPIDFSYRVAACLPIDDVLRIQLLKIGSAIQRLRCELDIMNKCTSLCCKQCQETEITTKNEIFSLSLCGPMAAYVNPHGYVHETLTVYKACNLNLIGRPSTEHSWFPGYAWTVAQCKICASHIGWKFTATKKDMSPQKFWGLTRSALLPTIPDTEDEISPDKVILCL
T1 sequence (Q13619 whole entry, looked up): as the sequence (Q13619 whole entry, looked up) above
T1 sequence (Q15059 whole entry, looked up): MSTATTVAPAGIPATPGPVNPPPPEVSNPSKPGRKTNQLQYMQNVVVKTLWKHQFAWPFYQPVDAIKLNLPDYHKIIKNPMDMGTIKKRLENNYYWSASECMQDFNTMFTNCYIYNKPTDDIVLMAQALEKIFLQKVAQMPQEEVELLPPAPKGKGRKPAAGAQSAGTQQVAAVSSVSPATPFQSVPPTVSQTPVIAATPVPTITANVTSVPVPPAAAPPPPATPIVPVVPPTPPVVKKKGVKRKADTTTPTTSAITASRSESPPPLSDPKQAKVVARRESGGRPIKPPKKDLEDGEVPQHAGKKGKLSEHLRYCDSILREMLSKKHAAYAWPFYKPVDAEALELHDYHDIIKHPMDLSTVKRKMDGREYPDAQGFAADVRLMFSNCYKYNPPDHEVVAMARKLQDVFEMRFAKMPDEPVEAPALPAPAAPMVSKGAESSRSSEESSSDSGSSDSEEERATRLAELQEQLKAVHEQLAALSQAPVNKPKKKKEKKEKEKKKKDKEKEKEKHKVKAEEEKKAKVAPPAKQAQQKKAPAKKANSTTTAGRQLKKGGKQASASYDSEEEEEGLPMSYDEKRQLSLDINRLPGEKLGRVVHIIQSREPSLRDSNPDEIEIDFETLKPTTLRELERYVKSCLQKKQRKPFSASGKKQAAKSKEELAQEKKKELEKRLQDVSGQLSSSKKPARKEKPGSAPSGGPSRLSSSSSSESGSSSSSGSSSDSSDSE
T1 sequence (Q96SW2 whole entry, looked up): as the sequence (Q96SW2 whole entry, looked up) above

Activity [1]: inactive
Activity [2]: inactive
Activity [3]: inactive
Activity [4]: inactive
Activity [6]: inactive
Activity [7]: inactive
Activity [8]: inactive
Activity [9]: Active
Activity [10]: inactive
Activity [11]: Active
Activity [12]: Dose-dependent effect
Activity [13]: Dose-dependent effect
Drug metabolism [23]: Metabolite_Detected
Drug metabolism [24]: Metabolite_Detected
Drug metabolism [25]: Metabolite_Detected
Drug metabolism [26]: Metabolite_Detected
SMILES: CCn1nc(C2CC2)cc1Nc1nc(C(=O)NCCCCCc2cccc3c2CN(C2CCC(=O)NC2=O)C3=O)nc2[nH]c3cc(-c4c(C)noc4C)c(OC)cc3c12 (stereo unspecified)
Activity [5]: Active
Activity [14]: Dose-dependent effect
Activity [15]: Dose-dependent effect
Activity [16]: Active
Activity [17]: Active
Activity [18]: Active
Activity [19]: Active
Activity [20]: Active
Activity [21]: Active
Activity [22]: Active
